Calls of active or inactive are those of the source. The calls are words filed in the database; no cut-off is given here.
Assays:
CCRF-CEM = assay: Induction of cell cycle arrest in human CCRF-CEM cells assessed as accumulation of cells at G2/M phase at 10 uM incubated for 24 hrs by PI staining based flow cytometry analysis; format: functional
Procedure, shortened: (§1)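 Seeding in 6-well plates, 2 mL medium: A549 5×10^4, CCRF-CEM 2.5×10^5, VL51 2.0×10^5. 24 h treatment, A549 detached with trypsin-EDTA. Cells fixed in 70% ice-cold ethanol, PI-labelled, analysed by flow cytometry. Mean of two independent experiments.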

Tubulin (Homo sapiens) [1] = target: T1, Tubulin (Homo sapiens) (UniProt P68371+Q9H4B7+P0DPH7+P68366+Q13509+Q71U36+P04350+Q3ZCM7+P07437+P68363+Q9BQE3+Q6PEY2+Q13885+Q9BVA1+Q9BUF5); assay: Inhibition of [3H]colchicine binding to tubulin (unknown origin) at 5 uM relative to control; format: protein-complex assay
Procedure, shortened: (§2)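 Colchicine-site competition: 0.5 μM tubulin with 5.0 μM [3H]colchicine and inhibitor at 5.0 μM, or 25 μM where stated.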

VL51 [2] = assay: Induction of cell cycle arrest in human VL51 cells assessed as increase in mitotic cells at 0.5 to 1 uM incubated for 24 hrs by PI staining based flow cytometry analysis; format: functional; conditions: dose 0.5-1 µM
[3] = Cytotoxicity against resting human PBL cells assessed as inhibition of cell growth measured after 72 hrs by MTT assay; format: toxicity, cell-based; conditions: resting human peripheral blood lymphocytes (PBL)
[4] = Cytotoxicity against PHA-induced human PBL cells assessed as inhibition of cell growth measured after 72 hrs by MTT assay; format: toxicity, cell-based; conditions: PHA-induced human peripheral blood lymphocytes (PBL)
Tubulin (Homo sapiens) [5] = target: T1, Tubulin (Homo sapiens); assay: Inhibition of [3H]colchicine binding to tubulin (unknown origin) at 25 uM relative to control; format: protein-complex assay; procedure, shortened: as §2
VL51 [6] = assay: Induction of mitochondrial membrane potential depolarization in human VL51 cells at 0.5 to 1 uM measured after 24 hrs by JC-1 fluorescent dye based flow cytometry analysis; format: functional, cell-based; conditions: dose 0.5-1 µM
Procedure, shortened: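 VL51 cells treated 24 h at 0.5 and 1.0 μM, labelled with JC-1, analysed by flow cytometry in FL1 and FL2 channels.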

A549 = assay: Induction of cell cycle arrest in human A549 cells assessed as accumulation of cells at G2/M phase at 5 uM incubated for 24 hrs by PI staining based flow cytometry analysis; format: functional; procedure, shortened: as §1
Tubulin = assay: Inhibition of tubulin assembly (unknown origin); format: protein-complex assay, Homo sapiens
VL51 [7] = assay: Induction of cell cycle arrest in human VL51 cells assessed as accumulation of cells at G2/M phase at 5 uM incubated for 24 hrs by PI staining based flow cytometry analysis; format: functional; procedure, shortened: as §1

COc1ccc(Cn2cc3c(c2-c2ccccc2)CCCc2cnoc2-3)cc1
Activity (CCRF-CEM): Active
inhibition (Tubulin (Homo sapiens) [1]): 1.8%
Activity (VL51 [2]): inactive
IC50 at 72 h [3]: > 10 µM
IC50 at 72 h [4]: > 10 µM
inhibition (Tubulin (Homo sapiens) [5]): 19%
Activity (VL51 [6]): inactive
Activity (A549): Active
IC50 (Tubulin): 1.1 µM
Activity (VL51 [7]): Active

COc1ccc(Cn2cc3c(c2-c2ccc(OC)cc2)CCCc2cnoc2-3)cc1
inhibition (Tubulin (Homo sapiens) [1]): 7.7%
IC50 (Tubulin): 4.6 µM

Reference: ChEMBL document CHEMBL5321217, “Identification of pyrrolo[3',4':3,4]cyclohepta[1,2-d][1,2]oxazoles as promising new candidates for the treatment of lymphomas” (Eur J Med Chem, 2023)
